{"source": "ChEMBL document CHEMBL1649157", "about": "“Intracellular activity of antibiotics against Staphylococcus aureus in a mouse peritonitis model” (Antimicrob Agents Chemother, 2009)", "key": {"[1]": {"test_system": "Staphylococcus aureus", "test": "Antibacterial activity against Staphylococcus aureus E19977 infected in NMRI mouse assessed as log reduction in extracellular bacterial cfu in peritoneum at 200 mg/kg, sc administered 2 hrs after infection evry 8 hrs as three-dose regimen measured after 19 hrs", "type": "functional", "conditions": "route subcutaneous"}, "[2]": {"test_system": "Staphylococcus aureus", "test": "Antibacterial activity against Staphylococcus aureus E19977 infected in NMRI mouse assessed as log reduction in intracellular bacterial cfu in peritoneum at 10 to 200 mg/kg, sc administered 2 hrs after infection measured after 4 hrs", "type": "functional, organism-based", "procedure,_shortened": "(§1)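 Dose–response in i.p.-infected NMRI mice (mucin adjuvant). Single doses of 200, 60, 30, 20 or 10 mg/kg were given 2 h after inoculation, with 4–16 mice per group. Peritoneal wash was sampled 4 h later and split by lysostaphin/centrifugation into total, extra- and intracellular counts, then expressed as Δlog10 CFU/ml against log dose. Vehicle controls were plotted as 0.3 mg/kg. Hill fit (variable slope); static dose interpolated.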"}, "[3]": {"test_system": "Staphylococcus aureus", "test": "Antibacterial activity against Staphylococcus aureus E19977 infected in NMRI mouse assessed as log reduction in intracellular bacterial cfu in peritoneum at 60 mg/kg, sc administered as single dose 3 hrs after infection measured after 4 hrs", "type": "functional, organism-based", "set-up": "dose 60 mg/kg", "procedure,_shortened": "(§2)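 NMRI mice were infected i.p. with S. aureus E19977 in 5% mucin. A single dose (60 mg/kg or 10 mg/kg) was given 1, 2 or 3 h after inoculation, four mice per group. Peritoneal wash was sampled after 4 h of treatment and separated into total, extracellular and intracellular counts by lysostaphin/centrifugation. Δlog10 CFU/ml was calculated against vehicle-treated mice infected for the same time (5, 6 or 7 h).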"}, "[4]": {"test_system": "Staphylococcus aureus", "test": "Antibacterial activity against Staphylococcus aureus E19977 infected in NMRI mouse assessed as log reduction in extracellular bacterial cfu in peritoneum at 60 mg/kg, sc administered as single dose 3 hrs after infection measured after 4 hrs", "type": "functional, organism-based", "set-up": "dose 60 mg/kg", "procedure,_shortened": "as §2"}, "[5]": {"test_system": "Staphylococcus aureus", "test": "Bactericidal activity against Staphylococcus aureus E19977 assessed as log reduction in cfu at 1.5 mg/liter upto 24 hrs by time-kill study", "type": "functional", "procedure,_shortened": "(§3)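 Clinical bacteremia isolate (penicillin-resistant, methicillin-susceptible). Exponential-phase bacteria were placed in an in vitro kinetic model that simulates drug elimination without changing the inoculum. The starting drug level matched the human free peak serum concentration after a single dose, with simulated human elimination half-life. Samples were taken at 0, 2, 4, 6, 8, 12 and 24 h, with growth controls in each run.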"}, "[6]": {"test_system": "Staphylococcus aureus", "test": "Antibacterial activity against Staphylococcus aureus E19977 infected in NMRI mouse assessed as log reduction in intracellular bacterial cfu in peritoneum at 60 mg/kg, sc administered as single dose 2 hrs after infection measured after 4 hrs", "type": "functional, organism-based", "set-up": "dose 60 mg/kg", "procedure,_shortened": "as §2"}, "[7]": {"test": "Half life in human at 1000 mg, po", "type": "ADME, organism-based", "conditions": "in vivo"}, "[8]": {"test_system": "Staphylococcus aureus", "test": "Antibacterial activity against Staphylococcus aureus E19977 infected in NMRI mouse assessed as log reduction in bacterial cfu in peritoneum at 200 mg/kg, sc administered 2 hrs after infection evry 8 hrs as three-dose regimen measured after 19 hrs", "type": "functional", "conditions": "route subcutaneous", "procedure,_shortened": "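Female outbred NMRI mice (25 to 30 g) were infected i.p. with 0.5 ml of 10^7.7 CFU/ml S. aureus E19977 in 5% (wt/vol) mucin. The first dose was given 2 h after inoculation, either once or as three doses every 8 h, with four mice per group. Mice were euthanized 19 h after treatment onset and washed peritoneally with 2.0 ml saline. Total CFU were counted by duplicate spotting of 10-fold dilutions on 5% blood agar.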"}, "[9]": {"test_system": "Staphylococcus aureus", "test": "Antibacterial activity against Staphylococcus aureus E19977 infected in NMRI mouse assessed as log reduction in extracellular bacterial cfu in peritoneum at 10 to 200 mg/kg, sc administered 2 hrs after infection measured after 4 hrs", "type": "functional, organism-based", "procedure,_shortened": "as §1"}, "[10]": {"test_system": "Staphylococcus aureus", "test": "Bactericidal activity against Staphylococcus aureus E19977 assessed as log reduction in cfu at 2 mg/liter upto 24 hrs by time-kill study", "type": "functional", "procedure,_shortened": "as §3"}, "[11]": {"test_system": "Serum", "test": "Protein binding in human serum at 1000 mg, po", "type": "ADME, organism-based", "conditions": "in vivo"}, "[12]": {"test_system": "Staphylococcus aureus", "test": "Bactericidal activity against Staphylococcus aureus E19977 assessed as log reduction in cfu at 2 mg/liter after 12 hrs by time-kill study", "type": "functional", "procedure,_shortened": "as §3"}, "[13]": {"test_system": "Staphylococcus aureus", "test": "Bactericidal activity against Staphylococcus aureus E19977 assessed as log reduction in cfu at 20 mg/liter after 24 hrs by time-kill study", "type": "functional, organism-based", "procedure,_shortened": "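In vitro kinetic model simulating antibiotic elimination without inoculum change. Exponential-phase E19977 was added at a final 10^6.3 CFU/ml. Starting drug concentration matched the human free peak, with the human half-life simulated. Samples were plated on 5% blood agar at 0, 2, 4, 6, 8, 12 and 24 h, with growth controls in each run. Results are shown as mean and range, n = 2.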"}}, "note": "The source made the active and inactive calls. The calls are words filed in the database; no cut-off is given here."}
{"smiles": "Cc1onc(-c2c(Cl)cccc2Cl)c1C(=O)N[C@@H]1C(=O)N2[C@@H]1SC(C)(C)[C@@H]2C(=O)O", "note": "[DICLOXACILLIN]", "values": [{"measurement": "FC", "setting": "[1]", "value": 2}, {"measurement": "Activity", "setting": "[2]", "value": "Dose-dependent effect"}, {"measurement": "Activity", "setting": "[3]", "value": "inactive"}, {"measurement": "Activity", "setting": "[4]", "value": "inactive"}, {"measurement": "FC", "setting": "[5]", "value": 2}, {"measurement": "Activity", "setting": "[6]", "value": "Active"}, {"measurement": "half-life", "setting": "[7]", "value": 1, "unit": "h"}, {"measurement": "FC", "setting": "[8]", "value": 2}, {"measurement": "Activity", "setting": "[9]", "value": "Dose-dependent effect"}, {"measurement": "FC", "setting": "[10]", "value": 2}, {"measurement": "Activity", "setting": "[11]", "value": 95, "unit": "%"}, {"measurement": "FC", "setting": "[12]", "value": 2}, {"measurement": "Activity", "setting": "[13]", "value": "inactive"}]}
